These results are taken from article PMC12866962 (Cell host & microbe, 2026).

The structures appear in SMILES notation.

Series [1] deals with ThsA from Escherichia coli. Particulars: homologous ThsA from Escherichia coli; cited from earlier work.
Series [2] concerns BaY2 Thoeris system (type II). Nature of the series: Thoeris protection in liquid media. Particulars: for Inhibition of BaY2 Thoeris (phage-induced host population lysis), in words: B. subtilis expressing BaY2 Thoeris, phage SPO1, liquid culture. It is filed as cell-based.
For series [3], the system named is P. aeruginosa MRSN11538 Thoeris system cloned into P. aeruginosa PAO1. Nature of the series: Thoeris protection in liquid media, P. aeruginosa PAO1:Thoeris + Lit1. It is filed as cell-based. Particulars: Pseudomonas aeruginosa, PAO1, read-out: IC50 (inhibition of type II Thoeris in P. aeruginosa PAO1:Thoeris).
Series [4] has as its system Thoeris system in the P. aeruginosa MRSN11538 clinical isolate. It is filed as cell-based. Particulars: Pseudomonas aeruginosa, read-out: IC50 (sensitization of P. aeruginosa MRSN11538 WT to Lit1). The method, boiled down: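 Liquid lysis assay. Host overnight culture diluted 1:100 into LB + 10 mM MgSO4; 180 µL added per well over 2 µL test compound stock (DMSO or water); 30 min at 37 °C before ~10,000 PFU Lit1. OD600 recorded every 30 min at 37 °C. Thoeris strength derived from integrated area under the lysis curve, normalized to no-compound and no-defense controls.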

Series [5] deals with T1, BaY2ThsB (Bacillus amyloliquefaciens, UniProt I2C644). It is filed as cell-based. Particulars: for His-ADPR production by ThsB: 500 µM of compound, SPO1-infected B. subtilis Pspank-BaY2ThsB, LC-HRMS.
T1 sequence (I2C644 whole entry): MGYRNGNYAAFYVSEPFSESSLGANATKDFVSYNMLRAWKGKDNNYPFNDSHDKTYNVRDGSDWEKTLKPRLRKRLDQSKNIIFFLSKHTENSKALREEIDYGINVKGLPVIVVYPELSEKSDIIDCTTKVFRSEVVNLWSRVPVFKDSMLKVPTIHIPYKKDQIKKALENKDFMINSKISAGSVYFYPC
In series [6] the target is T2, BaY2ThsA^Macro (Bacillus amyloliquefaciens, UniProt I2C645). Description: IP6C-ADPR and His-ADPR pull-down with BaY2ThsA^Macro. It is filed as binding, Bacillus amyloliquefaciens Y2.
T2 sequence (I2C645 83-297): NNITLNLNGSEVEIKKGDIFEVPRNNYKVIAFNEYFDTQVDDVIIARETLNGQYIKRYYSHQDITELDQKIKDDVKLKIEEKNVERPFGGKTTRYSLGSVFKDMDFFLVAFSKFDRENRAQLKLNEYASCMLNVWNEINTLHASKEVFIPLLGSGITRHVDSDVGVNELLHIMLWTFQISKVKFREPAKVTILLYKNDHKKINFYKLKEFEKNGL
Series [7] has as its system human cell lines (hTERT RPE-1, HDFn). Description: Human cell viability assay. It counts as cell-based. Particulars: 72 hours, Cell Titer Glo 2.0. In outline:
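hTERT RPE-1 and neonatal dermal fibroblasts were kept in DMEM with 10% FBS, penicillin/streptomycin, 37 °C, 5% CO2, and tested mycoplasma-negative. Cells were seeded at 2,000/well. After 24 h, medium was replaced with 0.1% DMSO vehicle or test compound (stock 1 M in DMSO), six replicate wells per dose. Luminescence was read after 72 h and expressed as percent viability relative to vehicle.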
A general note: ATP-based viability assays read luminescence as a measure of living cells.

Series [8] deals with P. aeruginosa PAO1:Thoeris. Nature of the series: Preliminary phage therapy model in mice infected with PAO1:Thoeris. Particulars: PAO1:Thoeris i.p. infection, IP6C only. It counts as in vivo, BALB/c mice.
The nature of series [9]: Toxicity test of compounds in mice. It counts as in vivo.
In series [10] the test system is Staphylococcus aureus USA300. Description: Polymicrobial model culture, S. aureus CFUs. It is filed as cell-based. Particulars: 300 µM IP6C, 8.5 hours.
Series [11] deals with BaY2 Thoeris system (type II). Nature of the series: Phage reproduction of SPO1. It counts as cell-based. Particulars: PFUs 15 hours post-infection; 1 mM of compound 1, 333 µM of IP6C, 1 mM of compound 5. In outline:
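B. subtilis overnight culture diluted 1:100 in LB; 180 µL added to wells with 2 µL compound stock (DMSO or water). Preincubated 30 min at 30 °C, then ~10,000 PFU SPO1 added; grown at 30 °C, 208 rpm, OD600 every 30 min. After 15 h, cleared supernatant (16,000 g, 10 min) titred by 5 µL drops of 1:10 dilutions on undefended B. subtilis soft-agar lawns.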

Series [12] has as its system E. faecalis DS16 Thoeris system cloned into E. faecalis OG1RF. Nature of the series: Phage reproduction of NPV1 on E. faecalis OG1RF:Thoeris. It is filed as cell-based, Enterococcus faecalis. Particulars: PFUs 15 hours post-infection; 10 mM of IP6C, 8.2 mM of nicotinamide. In outline: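 Overnight E. faecalis was diluted 1:1000 into THB + 10 mM MgSO4 and added to compound-containing wells. After 1 h at 37 °C, ~1,000 PFUs NPV1 were added, with OD600 read every 30 min. At 15 h, culture was spun at 16,000 g for 10 min. Supernatant PFUs were titred by small-drop plaque assay on defenceless E. faecalis and compared with input PFUs. Mean ± SEM, three biological replicates.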

The nature of series [13]: Quantification of IP6C in polymicrobial model culture. It counts as physicochemical. Particulars: after 24 hours in polymicrobial co-culture with phage, LC-MS/MS. The method, boiled down: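 In the three phage-plus-compound polymicrobial cultures, 1 µL was sampled at start and at 24 h and quenched in 1 mL 90% acetonitrile. Analysis used a HILIC column with 20 mM ammonium acetate pH 9.2 containing medronic acid versus acetonitrile, gradient at 0.4 mL/min. MRM monitored 162.1→117 (quantifier) and 162.1→78.1 (qualifier), quantified against a pure-standard calibration curve.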

The test system of series [14] is P. aeruginosa MRSN11538 Thoeris system cloned into P. aeruginosa PAO1. Description: Phage reproduction of Lit1 on P. aeruginosa PAO1:Thoeris II. Particulars: PFUs 15 hours post-infection; 1 mM of IP6C, 8.2 mM of nicotinamide. It is filed as cell-based, Pseudomonas aeruginosa. In outline:
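Overnight P. aeruginosa diluted 1:100 into LB + 10 mM MgSO4. 180 µL went into wells holding 2 µL test compound stock in DMSO or water. After 30 min at 37 °C, ~10,000 PFU Lit1 was added and OD600 read every 30 min at 37 °C. At 15 h, supernatant (16,000 g, 10 min) was titred by drop plaque assay on undefended P. aeruginosa.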

Series [15] has as its system E. faecalis DS16 Thoeris system cloned into E. faecalis OG1RF. Nature of the series: Thoeris protection in liquid media, E. faecalis OG1RF:Thoeris + NPV1. It is filed as cell-based. Particulars: Enterococcus faecalis, read-out: IC50 (inhibition of type II Thoeris in E. faecalis OG1RF:Thoeris).
The subject of series [16] is Streptococcus sanguinis SK36. Description: Polymicrobial model culture, S. sanguinis CFUs. It is filed as cell-based. Particulars: 300 µM IP6C, 8.5 hours. The method, boiled down:
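S. aureus USA300, S. sanguinis SK36 and P. aeruginosa PAO1:Thoeris II overnights were mixed 1:1:1, then diluted 1:100 into TSB + 0.5% yeast extract + 10 mM MgSO4. Wells received DMSO or test compound, plus Lit1 (MOI 0.0001) or LB. Incubation was 8.5 h at 37 °C, 5% CO2. CFUs were counted before and after by PBS serial dilution on Streptococcus Selective Agar at 37 °C, 5% CO2. Three replicates.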

Series [17] deals with ThsB (BaY2ThsB or ArThsB). Nature of the series: Thermal shift assay. It counts as binding. Particulars: 5 µM protein, 1 mM compound, in the presence of NAD+. The method, boiled down: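 BaY2ThsB or ArThsB was mixed with test compound or buffer in 10 mM HEPES pH 7.5, 150 mM NaCl, 5 mM MgCl2 with NAD+.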
Series [18] deals with Thoeris system in the P. aeruginosa MRSN11538 clinical isolate. Nature of the series: Phage reproduction of Lit1 on P. aeruginosa MRSN11538. Particulars: PFUs 20 hours post-infection; 1 mM of IP6C, 8.2 mM of nicotinamide. It counts as cell-based, Pseudomonas aeruginosa.
For series [19], the target named is T1, BaY2ThsB. Description: IP6C-ADPR pull-down with BaY2ThsB. It is filed as binding, Bacillus amyloliquefaciens Y2. Particulars: protein purified from E. coli cells grown with 1.25 mM IP6C. In outline:
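E. coli TOP10 co-expressing DelTM-ThsA-TwinStrep and ThsB-His12 from one pBAD operon was induced at OD600 0.6 with 0.2% L-arabinose, with or without test compound, then grown overnight at 16 °C. ThsB was captured on His-tag magnetic beads, heat-denatured 5 min at 98 °C and centrifuged. Supernatant was analysed by LC-MS (extracted ion chromatogram of conjugate).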

Series [20] addresses T2, BaY2ThsA^Macro. Description: Saturation transfer difference. Particulars: 10 µM BaY2ThsA^Macro, 1 mM IP6C-ADPR, competed with 1 mM ADPR. It is filed as binding, Bacillus amyloliquefaciens Y2.
The test system of a further series is EcThsA^Macro. Nature of the series: ITC experiment. It is filed as binding, Escherichia coli. For orientation: Isothermal titration calorimetry measures the heat released or taken up as one component is titrated into another.

The Kd is the constant that tells how readily two partners part at equilibrium. On to `Nc1ncnc2c1ncn2[C@@H]1O[C@H](COP(=O)(O)OP(=O)(O)OC[C@H]2OC(O)[C@H](O)[C@@H]2O)[C@@H](O)[C@H]1O` (some centres unmarked) [ADPR], for which the dissociation constant (Kd) in [1] is 4.6 ± 0.5 µM.

Turning to `c1ccn2ccnc2c1` [Compound 26, imidazo[1,2-a]pyridine], the “Inhibition of BaY2 Thoeris (phage-induced host population lysis), in words” value in series [2] is listed as “weak potency”.

In general, IC50 refers to the concentration at which inhibition is half-maximal. In the case of `NC(=O)c1ccc2nccn2c1` [IP6C, imidazo[1,2-a]pyridine-6-carboxamide], the IC50 in [3] came out at 19 µM; in series [2] (Bacillus amyloliquefaciens, read-out: IC50 (inhibition of BaY2 Thoeris)), 10 µM; in series [4], 116 µM; in series [15], 8200 µM. Moreover, the “Intracellular NAD+ level” value at BaY2ThsB [5] (500 µM of IP6C, after SPO1 infection) is reported as “unchanged”. For the same molecule, the “His-ADPR production by ThsB” value on BaY2ThsB [5] is listed as “abolished His-ADPR production”. Also, at BaY2ThsA^Macro [6] (E. coli co-expressing BaY2ThsA^Macro and BaY2ThsB grown with 1.25 mM IP6C), the “Amount of His-ADPR bound to BaY2ThsA^Macro” value is “dramatically decreased”. Further, the “Toxicity to human cell lines” value in [7] was “not toxic”. In addition, the “Survival of mice treated with compound only (no phage)” value in [8] is reported as “all mice died within one day”. For the same molecule, in [9] (i.p., 50 μL of 20 mg/mL, observed 7 days), the Toxicity to mice entry is “not toxic”. Moreover, the “Food intake and body weight of mice” value in [9] (mice treated with IP6C) was “initially eat less and lose weight”. In addition, the “S. aureus CFUs in polymicrobial mixture” value in series [10] is on record as “unaffected”. For the same molecule, the “Phage reproduction of SPO1 on B. subtilis expressing BaY2 Thoeris” value in series [11] is given as “promoted the reproduction of SPO1”. Also, the “Phage proliferation of NPV1 on E. faecalis OG1RF:Thoeris” value in [12] is reported as “fully rescued phage proliferation”. Also, the “Temporal stability: IP6C levels in co-culture” value in series [13] is “no measurable decrease”. Further, the “Phage propagation of Lit1 on P. aeruginosa PAO1:Thoeris II” value in [14] is “allowed P. aeruginosa phages to propagate”. Further, the “S. sanguinis CFUs in polymicrobial mixture” value in series [16] is listed as “unaffected”. For the same molecule, the “Binding to ThsB (melting temperature shift)” value in series [17] was “no significant binding”. Also, the “Phage propagation of Lit1 on P. aeruginosa MRSN11538 WT” value in series [18] is “allowed Lit1 phages to successfully propagate”.

As for `NC(=O)c1ccc2n(cc[n+]2[C@@H]2O[C@H](COP(=O)(O)OP(=O)(O)OC[C@H]3O[C@@H](n4cnc5c(N)ncnc54)[C@H](O)[C@@H]3O)[C@@H](O)[C@H]2O)c1` [IP6C-ADPR], the “Intracellular concentration of IP6C-ADPR” value on BaY2ThsB [5] (IPTG-inducible BaY2ThsB expression system, cells grown with IP6C, approximated with IP6C-ADPR standard) was “around 700 nM”. In addition, the “Co-purification of IP6C-ADPR with BaY2ThsB” value at BaY2ThsB [19] is on record as “did not co-purify with BaY2ThsB”. In addition, the “Binding to BaY2ThsA^Macro by STD NMR” value on BaY2ThsA^Macro [20] is recorded as “binds poorly”. Also, the “IP6C-ADPR detected in purified BaY2ThsA^Macro” value at BaY2ThsA^Macro [6] (protein co-expressed with BaY2ThsB in E. coli grown with 1.25 mM IP6C) was “no IP6C-ADPR was detected”. Moreover, the “Binding to EcThsA^Macro by ITC” value in the series on EcThsA^Macro is on record as “did not reveal any interpretable binding”.

Consider `N[C@@H](Cc1c[nH]cn1)C(=O)O` [histidine, reference compound], for which the “Binding to ThsB (melting temperature shift)” value in series [17] is “no significant binding”.

For the molecule `NC(=O)c1cccnc1` [nicotinamide], the values for the IC50 in [3], in series [4] and in [15] were 185 µM, 838 µM and 1500 µM, respectively. In addition, the “Inhibition of BaY2 Thoeris (phage-induced host population lysis), in words” value in [2] (listed as 9) is given as “fully inhibited the Thoeris defense”. Besides, at BaY2ThsB [5], the “His-ADPR production by ThsB” value is given as “inhibited His-ADPR production”. In addition, in series [12], the “Phage proliferation of NPV1 on E. faecalis OG1RF:Thoeris” value was “fully rescued phage proliferation”. For the same molecule, in series [14], the “Phage propagation of Lit1 on P. aeruginosa PAO1:Thoeris II” value is “allowed P. aeruginosa phages to propagate”. In addition, the “Phage propagation of Lit1 on P. aeruginosa MRSN11538 WT” value in [18] is “allowed Lit1 phages to successfully propagate”.
